Experiments:
HT-29 [1] = test: Cellular uptake in human HT-29 cells after 6 hrs by flow cytometer; assay type: ADME, cell-based; details: ht-29, 6 h
Outline: (§1)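 Cells plated at 1 x 10^5 per well, grown 24 h at 37°C, then exposed to conjugate in serum-free medium (0.16–100 µM) for 6 h at 37°C. Cells detached with trypsin/EDTA, resuspended in FCS-free medium and analysed by flow cytometry. Read-out is the percentage of daunorubicin-positive living cells. Duplicate samples at each concentration; each experiment repeated twice.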

HT-29 [2] = test: Cytostatic activity against human HT-29 cells compound incubated for 6 hrs followed by compound wash out measured after 72 hrs by MTT assay; assay type: functional, cell-based
Outline: (§2)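 Cells plated at 5×10^3 per well and grown 24 h. Exposed 6 h to compound in serum-free RPMI-1640 (2.6×10^-4–10^2 µM, six parallels per concentration), washed twice, then cultured 72 h in serum-containing medium. MTT added at 367 µg/mL final for 3.5 h; crystals dissolved in DMSO; OD540 minus OD620 read. Cytostasis% = [1−(OD_treated/OD_control)]×100; IC50 taken from a sigmoidal fit. Three independent experiments, averaged.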

MCF7 [3] = test: Cellular uptake in human MCF7 cells after 6 hrs by flow cytometer; assay type: ADME, cell-based; details: mcf7, 6 h; outline: as §1
MCF7 [4] = test: Cytostatic activity against human MCF7 cells compound incubated for 6 hrs followed by compound wash out measured after 72 hrs by MTT assay; assay type: functional, cell-based; outline: as §2
[5] = Drug metabolism in rat liver lysosomal homogenate after 24 hrs by LC-MS analysis; assay type: ADME, tissue-based; details: tissue homogenate
Outline: (§3)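 Conjugate at 0.1 µg/µL in 0.2 M NaOAc pH 5.0, mixed 1:1 (w/w) with rat liver lysosomal homogenate (protein 17.4 µg/µL by BCA). Incubated at 37°C; aliquots taken at 5 min and 1, 2, 4, 6, 8 and 24 h. Fragments identified by ESI ion-trap LC-MS on a C18 column with a formic acid/acetonitrile gradient, positive mode, m/z 100–2500.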

[6] = Chemical stability of the compound in serum-free DMEM cell culture media after 6 hrs by RP-HPLC analysis; assay type: physicochemical
Outline: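 Conjugate dissolved in water (20% of final volume), then diluted with serum-free DMEM to a final 0.5 mg/mL. Incubated at 37°C for 6 h with hourly sampling. Monitored by analytical RP-HPLC on a C18 or CN column, gradient of 0.1% TFA water/MeCN, detection at 220 nm.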

[7] = Metabolic stability […] assessed as alpha-chymotrypsin-mediated compound degradation after 6 hrs by LC-MS analysis; assay type: ADME, cell-free; details: read-out: Drug degradation
Outline: (§4)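 Digestion with α-chymotrypsin at an enzyme:substrate ratio of 1:50 (w/w) in 100 mM Tris-HCl/10 mM CaCl₂, pH 7.8, at 25°C. Aliquots taken at 5 min and 1, 2, 4, 6, 8 and 24 h, quenched with acetic acid, and analysed by LC-MS for intact conjugate and cleavage fragments.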

Serum = test: Metabolic stability […] assessed as alpha-chymotrypsin-mediated compound degradation after 24 hrs by LC-MS analysis; assay type: ADME, cell-free; outline: as §4
[8] = Drug metabolism in rat liver lysosomal homogenate after 2 hrs by LC-MS analysis; assay type: ADME, tissue-based; details: tissue homogenate; outline: as §3
[9] = target: T1, Gonadotropin-releasing hormone receptor (Homo sapiens, UniProt P30968); test: Displacement of [125I][D-Trp6]GnRH1 from GnRH receptor expressed in human pituitary membrane by gamma counting; assay type: cell membranes
T1 sequence (P30968 whole entry): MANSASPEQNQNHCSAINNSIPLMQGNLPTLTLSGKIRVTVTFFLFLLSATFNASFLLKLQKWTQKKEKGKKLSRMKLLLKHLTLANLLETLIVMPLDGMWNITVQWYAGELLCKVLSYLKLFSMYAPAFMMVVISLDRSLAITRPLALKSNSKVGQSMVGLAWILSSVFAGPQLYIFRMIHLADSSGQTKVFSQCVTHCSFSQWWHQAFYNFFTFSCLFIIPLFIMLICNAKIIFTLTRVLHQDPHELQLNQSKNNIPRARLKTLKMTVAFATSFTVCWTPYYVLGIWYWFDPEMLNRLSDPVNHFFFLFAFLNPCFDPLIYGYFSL
Outline: (§5)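 Membranes came from autopsy anterior pituitary or a surgical prostate cancer specimen, homogenized in 50 mM Tris-HCl pH 7.4 with protease inhibitors and ultracentrifuged. 50–160 µg protein was incubated with 60-80,000 cpm [125I][D-Trp6]GnRH-I and competitor (10^-12–10^-6 M). Bound ligand was pelleted through ice-cold 1.5% BSA buffer and gamma-counted. IC50 (50% inhibition of specific binding) came from curve fitting; mean ± SE of 2–3 experiments, duplicate or triplicate.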

[10] = target: T1, Gonadotropin-releasing hormone receptor; test: Displacement of [125I][D-Trp6]GnRH1 from GnRH receptor expressed in human prostate cancer membrane by gamma counting; assay type: cell membranes, Prostate gland; outline: as §5
MCF7 [11] = test: Cellular uptake in human MCF7 cells at 4 uM after 6 hrs by flow cytometer; assay type: ADME, cell-based; details: mcf7, 6 h; outline: as §1
[12] = Octanol-water partition coefficient, log P of the compound by shake flask method; assay type: physicochemical
Outline: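 Shake-flask octanol/water partitioning with RP-HPLC quantitation. P calculated as the ratio of octanol to water HPLC peak areas, then converted to logP.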

[13] = Metabolic stability […] assessed as alpha-chymotrypsin-mediated compound degradation after 8 hrs by LC-MS analysis; assay type: ADME, cell-free; details: read-out: Drug degradation; outline: as §4
HT-29 [14] = test: Cellular uptake in human HT-29 cells at 100 uM after 6 hrs by flow cytometer; assay type: ADME, cell-based; details: ht-29, 6 h
Outline: (§6)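 Cells were seeded at 1 x 10^5 per well and grown 24 h. MCF-7 were kept in DMEM and HT-29 in RPMI-1640, each with 10% FCS, at 37°C and 5% CO2. Cells were exposed to bioconjugate in serum-free medium (0.16–100 µM) for 6 h at 37°C, then detached with trypsin/EDTA. Flow cytometry gave % daunorubicin-positive living cells; duplicates, two independent experiments, mean ± SD.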

MCF7 [15] = test: Cellular uptake in human MCF7 cells at 20 uM after 6 hrs by flow cytometer; assay type: ADME, cell-based; details: mcf7, 6 h; outline: as §6
[16] = Metabolic stability in human serum assessed as alpha-chymotrypsin-mediated compound degradation after 4 hrs by LC-MS analysis; assay type: ADME, cell-free; details: Tris-HCl/CaCl2 buffer; in the assay text read “in Tris-HCl/CaCl2 buffer” for “in human serum”; read-out: Drug degradation; outline: as §4
[17] = Metabolic stability in presence of alpha-chymotrypsin assessed as compound remaining after 6 hrs by LC-MS analysis
HT-29 [18] = test: Cellular uptake in human HT-29 cells at 20 uM after 6 hrs by flow cytometer; assay type: ADME, cell-based; details: ht-29, 6 h; outline: as §6
MCF7 [19] = test: Cellular uptake in human MCF7 cells at 100 uM after 6 hrs by flow cytometer; assay type: ADME, cell-based; details: mcf7, 6 h; outline: as §6

Drug uptake (HT-29 [1])	IC50 (HT-29 [2]) [µM]	Drug uptake (MCF7 [3])	IC50 (MCF7 [4]) [µM]	Drug metabolism [5]	Stability [6]	metabolised at 6 h [7] [%]	Stability (Serum)	Drug metabolism [8]	SMILES	also measured
Dose-dependent effect	8.1	Dose-dependent effect	2.6	–	–	–	–	–	COc1cccc2c1C(=O)c1c(O)c3c(c(O)c1C2=O)C[C@@](O)(/C(C)=N/OCC(=O)NCCCC[C@H](NC(=O)[C@H](Cc1c[nH]c2ccccc12)NC(=O)[C@H](CC(=O)O)NC(=O)[C@H](Cc1cnc[nH]1)NC(=O)[C@H](CCCCN)NC(=O)[C@H](Cc1c[nH]c2ccccc12)NC(=O)[C@H](Cc1cnc[nH]1)NC(=O)[C@@H]1CCC(=O)N1)C(=O)N1CCC[C@H]1C(=O)NCC(N)=O)C[C@@H]3O[C@H]1C[C@H](N)[C@H](O)[C@H](C)O1	–
Dose-dependent effect	17.2	Dose-dependent effect	3.6	Active	Stable	45	Unstable	Active	CCC(=O)NCCCC[C@H](NC(=O)[C@H](Cc1c[nH]c2ccccc12)NC(=O)[C@H](Cc1cnc[nH]1)NC(=O)[C@@H]1CCC(=O)N1)C(=O)N[C@@H](Cc1cnc[nH]1)C(=O)N[C@@H](CC(=O)O)C(=O)N[C@@H](Cc1c[nH]c2ccccc12)C(=O)N[C@@H](CCCCNC(=O)CO/N=C(\C)[C@]1(O)Cc2c(O)c3c(c(O)c2[C@@H](O[C@H]2C[C@H](N)[C@H](O)[C@H](C)O2)C1)C(=O)c1c(OC)cccc1C3=O)C(=O)N1CCC[C@H]1C(=O)NCC(N)=O	–
Dose-dependent effect	13.6	Dose-dependent effect	1.6	Active	Stable	50	Unstable	Active	C/C=C/C(=O)NCCCC[C@H](NC(=O)[C@H](Cc1c[nH]c2ccccc12)NC(=O)[C@H](Cc1cnc[nH]1)NC(=O)[C@@H]1CCC(=O)N1)C(=O)N[C@@H](Cc1cnc[nH]1)C(=O)N[C@@H](CC(=O)O)C(=O)N[C@@H](Cc1c[nH]c2ccccc12)C(=O)N[C@@H](CCCCNC(=O)CO/N=C(\C)[C@]1(O)Cc2c(O)c3c(c(O)c2[C@@H](O[C@H]2C[C@H](N)[C@H](O)[C@H](C)O2)C1)C(=O)c1c(OC)cccc1C3=O)C(=O)N1CCC[C@H]1C(=O)NCC(N)=O	–
Dose-dependent effect	20.1	Dose-dependent effect	1.5	Active	Stable	30	–	Active	CCCCCC(=O)NCCCC[C@H](NC(=O)[C@H](Cc1c[nH]c2ccccc12)NC(=O)[C@H](Cc1cnc[nH]1)NC(=O)[C@@H]1CCC(=O)N1)C(=O)N[C@@H](Cc1cnc[nH]1)C(=O)N[C@@H](CC(=O)O)C(=O)N[C@@H](Cc1c[nH]c2ccccc12)C(=O)N[C@@H](CCCCNC(=O)CO/N=C(\C)[C@]1(O)Cc2c(O)c3c(c(O)c2[C@@H](O[C@H]2C[C@H](N)[C@H](O)[C@H](C)O2)C1)C(=O)c1c(OC)cccc1C3=O)C(=O)N1CCC[C@H]1C(=O)NCC(N)=O	Drug degradation (Serum): 90%
Dose-dependent effect	37.4	Dose-dependent effect	6.8	Active	Stable	–	–	Active	CCCCCCCCCCCCCC(=O)NCCCC[C@H](NC(=O)[C@H](Cc1c[nH]c2ccccc12)NC(=O)[C@H](Cc1cnc[nH]1)NC(=O)[C@@H]1CCC(=O)N1)C(=O)N[C@@H](Cc1cnc[nH]1)C(=O)N[C@@H](CC(=O)O)C(=O)N[C@@H](Cc1c[nH]c2ccccc12)C(=O)N[C@@H](CCCCNC(=O)CO/N=C(\C)[C@]1(O)Cc2c(O)c3c(c(O)c2[C@@H](O[C@H]2C[C@H](N)[C@H](O)[C@H](C)O2)C1)C(=O)c1c(OC)cccc1C3=O)C(=O)N1CCC[C@H]1C(=O)NCC(N)=O	Drug uptake (MCF7 [11]): 41.3%; logP [12]: -0.596
Dose-dependent effect	16.4	Dose-dependent effect	2.5	Active	Stable	34	Unstable	Active	COc1cccc2c1C(=O)c1c(O)c3c(c(O)c1C2=O)C[C@@](O)(/C(C)=N/OCC(=O)NCCCC[C@H](NC(=O)[C@H](Cc1c[nH]c2ccccc12)NC(=O)[C@H](CC(=O)O)NC(=O)[C@H](Cc1cnc[nH]1)NC(=O)[C@H](CCCCNC(=O)CC(C)C)NC(=O)[C@H](Cc1c[nH]c2ccccc12)NC(=O)[C@H](Cc1cnc[nH]1)NC(=O)[C@@H]1CCC(=O)N1)C(=O)N1CCC[C@H]1C(=O)NCC(N)=O)C[C@@H]3O[C@H]1C[C@H](N)[C@H](O)[C@H](C)O1	metabolised at 8 h [13]: 50%
Dose-dependent effect	2	Dose-dependent effect	2.2	Active	Stable	90	Unstable	Active	COc1cccc2c1C(=O)c1c(O)c3c(c(O)c1C2=O)C[C@@](O)(/C(C)=N/OCC(=O)NCCCC[C@H](NC(=O)[C@H](Cc1c[nH]c2ccccc12)NC(=O)[C@H](CC(=O)O)NC(=O)[C@H](Cc1cnc[nH]1)NC(=O)[C@H](CCCCNC(=O)C(C)C)NC(=O)[C@H](Cc1c[nH]c2ccccc12)NC(=O)[C@H](Cc1cnc[nH]1)NC(=O)[C@@H]1CCC(=O)N1)C(=O)N1CCC[C@H]1C(=O)NCC(N)=O)C[C@@H]3O[C@H]1C[C@H](N)[C@H](O)[C@H](C)O1	Drug uptake (HT-29 [14]): 99.9%; Drug uptake (MCF7 [15]): 93.3%; metabolised at 4 h [16]: 60%; remaining at 6 h [17]: 10%; Drug uptake (HT-29 [18]): 96.9%; Drug uptake (MCF7 [19]): 99.7%

SMILES	Drug uptake (HT-29 [1])	IC50 (HT-29 [2]) [µM]	Drug uptake (MCF7 [3])	IC50 (MCF7 [4]) [µM]	Drug metabolism [5]	Stability [6]	metabolised at 6 h [7] [%]	Stability (Serum)	Drug metabolism [8]	also measured
COc1cccc2c1C(=O)c1c(O)c3c(c(O)c1C2=O)C[C@@](O)(/C(C)=N/OCC(=O)NCCCC[C@@H](NC(=O)[C@H](Cc1ccc(O)cc1)NC(=O)[C@H](CO)NC(=O)[C@H](Cc1c[nH]c2ccccc12)NC(=O)[C@H](Cc1cnc[nH]1)NC(=O)[C@@H]1CCC(=O)N1)C(=O)N[C@@H](CC(C)C)C(=O)N[C@@H](CCCNC(=N)N)C(=O)N1CCC[C@H]1C(=O)NCC(N)=O)C[C@@H]3O[C@H]1C[C@H](N)[C@H](O)[C@H](C)O1	Dose-dependent effect	20.2	Dose-dependent effect	4.1	–	–	–	–	–	IC50 [9]: 0.00162 µM; IC50 [10]: 0.0165 µM
